ChEMBL document CHEMBL3352338, “Development and biological evaluation of potent and selective c-KIT(D816V) inhibitors” (J Med Chem, 2014)
The source made the active and inactive calls. The calls are words filed in the database; no cut-off is given here.

Columns and labels:
[1] = target: Mast/stem cell growth factor receptor Kit (Homo sapiens, UniProt P10721); conditions: 5 uM
[2] = tested on: Mast/stem cell growth factor receptor Kit (Homo sapiens), P10721 [D816V]; assay: Inhibition of c-KIT D816V mutant (unknown origin) at 1 uM by KINOMEscanning assay relative to control; values are per cent of control
Chain of Mast/stem cell growth factor receptor Kit (Homo sapiens), P10721 [D816V] (P10721 whole entry D816V, canonical isoform): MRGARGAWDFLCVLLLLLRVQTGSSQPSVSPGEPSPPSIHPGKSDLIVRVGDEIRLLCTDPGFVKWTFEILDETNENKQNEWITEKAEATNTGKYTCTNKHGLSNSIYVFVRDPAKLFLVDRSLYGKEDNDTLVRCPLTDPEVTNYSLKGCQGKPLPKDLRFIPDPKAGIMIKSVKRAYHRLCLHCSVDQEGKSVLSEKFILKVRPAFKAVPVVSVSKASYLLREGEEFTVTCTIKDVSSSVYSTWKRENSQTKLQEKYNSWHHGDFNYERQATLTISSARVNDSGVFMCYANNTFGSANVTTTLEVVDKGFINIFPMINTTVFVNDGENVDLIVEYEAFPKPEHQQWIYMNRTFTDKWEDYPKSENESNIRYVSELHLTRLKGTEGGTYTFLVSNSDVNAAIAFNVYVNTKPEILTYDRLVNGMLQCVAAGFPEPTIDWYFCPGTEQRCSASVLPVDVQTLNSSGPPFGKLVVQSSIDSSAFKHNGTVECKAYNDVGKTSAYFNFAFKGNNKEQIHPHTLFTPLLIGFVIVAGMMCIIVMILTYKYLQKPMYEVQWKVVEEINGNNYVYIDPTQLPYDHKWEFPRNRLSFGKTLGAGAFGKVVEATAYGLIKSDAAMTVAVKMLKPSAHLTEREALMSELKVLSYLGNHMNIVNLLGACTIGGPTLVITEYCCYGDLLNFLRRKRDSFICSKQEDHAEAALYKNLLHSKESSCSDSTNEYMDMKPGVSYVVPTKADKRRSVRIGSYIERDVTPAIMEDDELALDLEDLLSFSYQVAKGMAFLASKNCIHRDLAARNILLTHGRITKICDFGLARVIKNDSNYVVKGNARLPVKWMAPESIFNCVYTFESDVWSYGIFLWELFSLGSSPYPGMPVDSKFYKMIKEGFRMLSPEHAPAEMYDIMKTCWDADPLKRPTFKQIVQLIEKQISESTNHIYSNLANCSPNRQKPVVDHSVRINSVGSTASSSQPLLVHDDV

[3] = target: Phosphatidylinositol 4,5-bisphosphate 3-kinase catalytic subunit alpha isoform (Homo sapiens, UniProt P42336); assay: Inhibition of PI3Kalpha (unknown origin)
Chain of Phosphatidylinositol 4,5-bisphosphate 3-kinase catalytic subunit alpha isoform (P42336 whole entry, canonical isoform): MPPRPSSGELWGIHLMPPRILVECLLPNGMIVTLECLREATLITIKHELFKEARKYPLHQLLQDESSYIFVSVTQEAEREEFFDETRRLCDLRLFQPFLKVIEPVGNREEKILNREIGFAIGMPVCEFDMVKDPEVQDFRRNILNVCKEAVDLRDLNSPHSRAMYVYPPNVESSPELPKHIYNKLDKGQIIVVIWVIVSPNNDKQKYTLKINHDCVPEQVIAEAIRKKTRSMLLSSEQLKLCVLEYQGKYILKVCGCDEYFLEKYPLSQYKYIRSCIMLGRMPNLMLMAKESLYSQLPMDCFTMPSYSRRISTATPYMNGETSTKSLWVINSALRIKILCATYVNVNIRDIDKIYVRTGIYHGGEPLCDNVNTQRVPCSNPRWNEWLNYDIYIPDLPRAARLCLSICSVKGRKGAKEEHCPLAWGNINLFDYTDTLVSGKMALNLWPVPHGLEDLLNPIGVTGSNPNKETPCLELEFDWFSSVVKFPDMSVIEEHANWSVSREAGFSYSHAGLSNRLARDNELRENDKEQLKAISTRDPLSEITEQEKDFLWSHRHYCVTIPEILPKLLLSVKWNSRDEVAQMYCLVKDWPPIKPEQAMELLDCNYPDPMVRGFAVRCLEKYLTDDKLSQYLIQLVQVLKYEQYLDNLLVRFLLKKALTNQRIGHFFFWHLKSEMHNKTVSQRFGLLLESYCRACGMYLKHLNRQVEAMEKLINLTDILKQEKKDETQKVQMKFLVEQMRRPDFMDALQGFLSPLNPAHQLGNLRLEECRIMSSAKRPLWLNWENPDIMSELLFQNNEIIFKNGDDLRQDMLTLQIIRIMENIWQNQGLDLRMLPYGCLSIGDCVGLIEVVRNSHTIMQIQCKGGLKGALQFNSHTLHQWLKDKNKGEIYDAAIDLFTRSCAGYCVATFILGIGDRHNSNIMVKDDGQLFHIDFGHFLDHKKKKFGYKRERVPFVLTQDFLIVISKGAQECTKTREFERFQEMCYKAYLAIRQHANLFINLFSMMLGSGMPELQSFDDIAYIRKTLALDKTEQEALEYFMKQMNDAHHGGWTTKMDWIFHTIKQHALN

[4] = Induction of apoptosis in human HMC-1.2 cells assessed as apoptotic cells at 5 uM after 48 hrs by TUNEL staining (reference value: 0.849%); type: functional
[5] = Cell cycle arrest in human HMC-1.2 cells assessed as accumulation at sub-G1 phase after 24 hrs by flow cytometric analysis; type: functional, cell-based
In short: (§1)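 HMC-1.2 cells exposed to increasing concentrations for 24 h; cell cycle distribution (SubG1/G1 fraction) measured by flow cytometry.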

[6] = Induction of apoptosis in human HMC-1.2 cells assessed as apoptotic cells at 1 uM after 48 hrs by TUNEL staining (reference value: 0.849%); type: functional
[7] = Induction of apoptosis in human HMC-1.2 cells assessed as apoptotic cells at 0.1 uM after 48 hrs by TUNEL staining (reference value: 0.849%); type: functional
[8] = Cell cycle arrest in human HMC-1.2 cells assessed as accumulation at G1 phase after 24 hrs by flow cytometric analysis; type: functional, cell-based
In short: as §1

Chain of Mast/stem cell growth factor receptor Kit (P10721 whole entry): as the sequence (P10721 whole entry D816V, canonical isoform) above, with V816D counted along it

SMILES	inhibition [1]	residual activity [2] [%]	IC50 [3] [µM]	Activity [4] [%]	inhibition [5]	Activity [6] [%]	Activity [7] [%]	inhibition [8]
COc1ccc(-c2c[nH]c3ncc(-c4ccc(C(=O)N5CCOCC5)c(N)c4)cc23)cc1OC	–	1.4	–	–	–	–	–	–
COc1ccc(-c2c[nH]c3ncc(-c4cc(OC)c(OC)c(OC)c4)cc23)cc1OC	Active	0	–	–	–	–	–	–

Continued, in another order:

inhibition [1]	residual activity [2] [%]	IC50 [3] [µM]	SMILES	Activity [4] [%]	inhibition [5]	Activity [6] [%]	Activity [7] [%]	inhibition [8]
Active	2.1	–	COc1cc(-c2c[nH]c3ncc(-c4cccc(N)c4)cc23)cc(OC)c1OC	–	–	–	–	–
Active	0	> 10	COc1ccc(-c2cnc3[nH]cc(-c4ccc(OC)c(OC)c4)c3c2)cc1OC	69.9	Dose-dependent effect	13.3	0.732	Dose-dependent effect
Active	0	–	COc1ccc(-c2cnc3[nH]cc(-c4ccc(OC)c(OC)c4)c3c2)cc1N	–	–	–	–	–
